Drawing on ChEMBL document CHEMBL4334451, “Natural Alkaloid Berberine Activity against Pseudomonas aeruginosa MexXY-Mediated Aminoglycoside Resistance: In Silico and in Vitro Studies” (J Nat Prod, 2019), this text covers fold change (FC), inhibition and MIC for one compound.

The source made the active and inactive calls. No cut-off for these calls is given here. Where only a bound is given, the exact number is not on record here.

Assay type in all cases: protein-complex assay
The target in assay [1] is T1, MexXY/OprM (Pseudomonas aeruginosa (strain ATCC 15692 / DSM 22644 / CIP 104116 / JCM14847 / LMG 12228 / 1C / PRS 101 / PAO1)) (UniProt Q51487+Q9ZNG9+Q9ZNG8). Nature of the assay: Inhibition of MexXY/OPRM in Pseudomonas aeruginosa C89 assessed as reduction in bacterial resistance to tobramycin by measuring fold reduction in tobramycin MIC at 80 ug/ml incubated for 24 to 48 hrs by broth microdilution method. An outline of the steps: (§1)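 Tobramycin MIC by CLSI broth microdilution at 37°C, read at 24 and 48 h, with and without a fixed berberine concentration selected from checkerboard assays. Berberine stock was in 50% DMSO/50% methanol, final DMSO about 1%. A 2-fold decrease in tobramycin MIC was scored as synergy.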

The target of assay [2] is T1, MexXY/OprM (Pseudomonas aeruginosa (strain ATCC 15692 / DSM 22644 / CIP 104116 / JCM14847 / LMG 12228 / 1C / PRS 101 / PAO1)). Description: Inhibition of MexXY/OPRM in Pseudomonas aeruginosa C67 assessed as bacterial growth up to 320 ug/ml incubated for 24 to 48 hrs by broth microdilution method. The method in brief:
(§2)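 Broth microdilution following CLSI guidelines, with P. aeruginosa ATCC 27853 as reference strain. Berberine was tested at 2-fold concentrations from 10 to 320 µg/ml, dissolved in 50% DMSO/50% methanol, with the top concentration set to keep final DMSO close to 1%. Plates were incubated at 37°C and read for visible growth at 24 and 48 h.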

Assay [3] has the same target. Description: Inhibition of MexXY/OPRM in Pseudomonas aeruginosa C93 assessed as bacterial growth up to 320 ug/ml incubated for 24 to 48 hrs by broth microdilution method. An outline of the steps:
(§3)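 Broth microdilution per CLSI, with P. aeruginosa ATCC 27853 as reference strain, in 2-fold dilution series. Plates were incubated at 37°C and read for visible growth at 24 and 48 h. Berberine stock was in 50% DMSO/50% methanol, with final DMSO kept near 1%. Berberine was tested at 10–320 µg/ml, alone or at a fixed level with serial tobramycin.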
A general note: In broth dilution the organism is exposed to a series of concentrations in liquid medium.

Assay [4] shares this target. Description: Inhibition of MexXY/OPRM in Pseudomonas aeruginosa C54 assessed as reduction in bacterial resistance to tobramycin by measuring tobramycin MIC at 80 ug/ml incubated for 24 to 48 hrs by broth microdilution method (reference value: 32 ug/ml).
Assay [5] has the same target. Nature of the assay: Inhibition of MexXY/OPRM in Pseudomonas aeruginosa C89 assessed as reduction in bacterial resistance to tobramycin by measuring tobramycin MIC at 80 ug/ml incubated for 24 to 48 hrs by broth microdilution method (reference value: >128 ug/ml). The method in brief: as §3
For assay [6] the target is unchanged. Nature of the assay: Inhibition of MexXY/OPRM in Pseudomonas aeruginosa C70 assessed as bacterial growth up to 320 ug/ml incubated for 24 to 48 hrs by broth microdilution method. An outline of the steps:
as §2

Assay [7] shares this target. Description: Inhibition of MexXY/OPRM in Pseudomonas aeruginosa C61 assessed as reduction in bacterial resistance to tobramycin by measuring fold reduction in tobramycin MIC at 80 ug/ml incubated for 24 to 48 hrs by broth microdilution method.
Assay [8] shares this target. Nature of the assay: Inhibition of MexXY/OPRM in Pseudomonas aeruginosa C93 assessed as reduction in bacterial resistance to tobramycin by measuring tobramycin MIC at 80 ug/ml incubated for 24 to 48 hrs by broth microdilution method (reference value: >128 ug/ml). An outline of the steps:
as §3

Assay [9] has the same target. Nature of the assay: Inhibition of MexXY/OPRM in Pseudomonas aeruginosa C51 assessed as bacterial growth up to 320 ug/ml incubated for 24 to 48 hrs by broth microdilution method. An outline of the steps:
as §2

Assay [10] has the same target. Nature of the assay: Inhibition of MexXY/OPRM in Pseudomonas aeruginosa C30 assessed as bacterial growth up to 320 ug/ml incubated for 24 to 48 hrs by broth microdilution method. The method in brief: as §2
The target is the same in assay [11]. Nature of the assay: Inhibition of MexXY/OPRM in Pseudomonas aeruginosa C59 assessed as reduction in bacterial resistance to tobramycin by measuring tobramycin MIC at 80 ug/ml incubated for 24 to 48 hrs by broth microdilution method (reference value: 64 ug/ml).
Assay [12] has the same target. Description: Inhibition of MexXY/OPRM in Pseudomonas aeruginosa C104 assessed as bacterial growth up to 320 ug/ml incubated for 24 to 48 hrs by broth microdilution method. An outline of the steps: as §2
Assay [13] has the same target. Nature of the assay: Inhibition of MexXY/OPRM in Pseudomonas aeruginosa AR61 assessed as bacterial growth up to 320 ug/ml incubated for 24 to 48 hrs by broth microdilution method. An outline of the steps: as §2
The target is the same in assay [14]. Nature of the assay: Inhibition of MexXY/OPRM in Pseudomonas aeruginosa AR48 assessed as reduction in bacterial resistance to tobramycin by measuring tobramycin MIC at 80 ug/ml incubated for 24 to 48 hrs by broth microdilution method (reference value: 32 ug/ml).
Assay [15] shares this target. Nature of the assay: Inhibition of MexXY/OPRM in Pseudomonas aeruginosa C84 assessed as reduction in bacterial resistance to tobramycin by measuring fold reduction in tobramycin MIC at 80 ug/ml incubated for 24 to 48 hrs by broth microdilution method. The method in brief: as §1
Assay [16] shares this target. Nature of the assay: Inhibition of MexXY/OPRM in Pseudomonas aeruginosa C15 assessed as reduction in bacterial resistance to tobramycin by measuring tobramycin MIC at 80 ug/ml incubated for 24 to 48 hrs by broth microdilution method (reference value: 8 ug/ml).
The target is the same in assay [17]. Nature of the assay: Inhibition of MexXY/OPRM in Pseudomonas aeruginosa PA14 assessed as bacterial growth up to 320 ug/ml incubated for 24 to 48 hrs by broth microdilution method. The method in brief: as §3
Assay [18] shares this target. Nature of the assay: Inhibition of MexXY/OPRM in Pseudomonas aeruginosa C15 assessed as bacterial growth up to 320 ug/ml incubated for 24 to 48 hrs by broth microdilution method. The method in brief:
as §2

Assay [19] shares this target. Nature of the assay: Inhibition of MexXY/OPRM in Pseudomonas aeruginosa C95 assessed as reduction in bacterial resistance to tobramycin by measuring tobramycin MIC at 80 ug/ml incubated for 24 to 48 hrs by broth microdilution method (reference value: 32 ug/ml). The method in brief: as §3
Assay [20] shares this target. Description: Inhibition of MexXY/OPRM in Pseudomonas aeruginosa PA14 assessed as reduction in bacterial resistance to tobramycin by measuring tobramycin MIC at 80 ug/ml incubated for 24 to 48 hrs by broth microdilution method (reference value: 0.125 ug/ml). An outline of the steps: as §3
For assay [21] the target is unchanged. Nature of the assay: Inhibition of MexXY/OPRM in Pseudomonas aeruginosa C70 assessed as reduction in bacterial resistance to tobramycin by measuring fold reduction in tobramycin MIC at 80 ug/ml incubated for 24 to 48 hrs by broth microdilution method.
Assay [22] has the same target. Description: Inhibition of MexXY/OPRM in Pseudomonas aeruginosa C6 assessed as bacterial growth up to 320 ug/ml incubated for 24 to 48 hrs by broth microdilution method. An outline of the steps:
as §2

Assay [23] has the same target. Description: Inhibition of MexXY/OPRM in Pseudomonas aeruginosa C104 assessed as reduction in bacterial resistance to tobramycin by measuring tobramycin MIC at 80 ug/ml incubated for 24 to 48 hrs by broth microdilution method (reference value: 32 ug/ml).
For assay [24] the target is unchanged. Description: Inhibition of MexXY/OPRM in Pseudomonas aeruginosa C86 assessed as bacterial growth up to 320 ug/ml incubated for 24 to 48 hrs by broth microdilution method. An outline of the steps: as §3

In the case of `COc1ccc2cc3[n+](cc2c1OC)CCc1cc2c(cc1-3)OCO2` [BERBERINE], the fold change (FC) in assay [1], in [7], in assay [15] and in assay [21] was over 2 throughout. The inhibition result in assay [2], in assay [3], in [6], in assay [9], in assay [10] and in assay [12] was “inactive” in each case. In addition, the inhibition entry in [13], in assay [17], in assay [18], in assay [22] and in assay [24] was “inactive” in each case. The MIC in [4] worked out at 16 µg/mL; in assay [5], 64 µg/mL; in assay [8], 64 µg/mL; in assay [11], 32 µg/mL; in assay [14], 8 µg/mL; in assay [16], 8 µg/mL. Also, the MIC was 4 µg/mL in assay [19], 0.125 µg/mL in assay [20] and 8 µg/mL in assay [23].
